Laboratory results: ChEMBL document CHEMBL3593222, “6-Phenoxy-2-phenylbenzoxazoles, novel inhibitors of receptor for advanced glycation end products (RAGE)” (Bioorg Med Chem, 2015)
Calls of active or inactive are those of the source. No cut-off for these calls is given here.

Legend:
HT-22 [1] = assay: (§1) Cytotoxicity against mouse HT22 cells assessed as cell viability at 10 uM after 18 hrs by MTT assay; assay type: cell-based; settings: ht-22, 18 h, 10 µM
In short: (§2)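 HT22 cells were grown in DMEM with 10% FBS and penicillin/streptomycin at 37 °C in 5% CO2, and seeded at 5000 cells/well. Next day they were exposed to 10 µM compound for 18 h. MTT was then added for 3 h, formazan dissolved in acidic 2-propanol, and OD read at 570 nm. Viability is blank-corrected absorbance relative to control. Run in triplicate.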

[2] = target: Advanced glycosylation end product-specific receptor (Homo sapiens) (UniProt Q15109); assay: Inhibition of human RAGE-amyloid beta-42 interaction at 4 uM preincubated for 30 mins measured after 1 hr by FRET assay relative to control
In short: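 Biotinylated human RAGE (2.5 µg) was premixed with 200 ng Cy3-streptavidin in PBS for 30 min at rt. Aβ42-FITC (50 µL of 40 nM) and compound (50 µL of 4 µM) were then added, in 200 µL final volume with 0.1% DMSO. Fluorescence was read 1 h later. FRET efficiency was computed from donor emission with and without acceptor, and percent inhibition was taken against vehicle. Triplicate.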

[3] = as §1; assay type: cell-based, HT-22; settings: HT22 cells, read-out: Activity; in short: as §2
[4] = Solubility of the compound in water; assay type: physicochemical; settings: buffer
HT-22 [5] = assay: Neuroprotective activity in mouse HT22 cells assessed as inhibition of amyloid beta-induced cytotoxicity by measuring cell viability at 10 uM after 18 hrs by MTT assay; assay type: functional; settings: HT-22, 18 h
In short: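 Aβ peptide was pretreated in HFIP, dried to a film, redissolved in DMSO, and aggregated at 200 µM in PBS for 24 h at 4 °C. HT22 cells (5000/well) were exposed the next day to 2 µM aggregated Aβ plus 10 µM compound for 18 h. Viability was read by MTT at 570 nm, and percent inhibition was calculated against Aβ with vehicle. Triplicate.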

Chain of Advanced glycosylation end product-specific receptor (Homo sapiens) (Q15109 whole entry): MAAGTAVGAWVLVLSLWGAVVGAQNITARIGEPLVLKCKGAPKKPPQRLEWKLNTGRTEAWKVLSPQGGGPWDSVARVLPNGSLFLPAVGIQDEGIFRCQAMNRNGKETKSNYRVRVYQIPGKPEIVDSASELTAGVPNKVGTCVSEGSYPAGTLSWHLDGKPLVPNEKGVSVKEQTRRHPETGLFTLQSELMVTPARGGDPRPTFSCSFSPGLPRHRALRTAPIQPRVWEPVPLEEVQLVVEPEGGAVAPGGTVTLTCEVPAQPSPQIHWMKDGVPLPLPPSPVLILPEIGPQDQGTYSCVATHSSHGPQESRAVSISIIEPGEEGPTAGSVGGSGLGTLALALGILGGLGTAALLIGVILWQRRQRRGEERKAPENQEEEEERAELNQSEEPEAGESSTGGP

Compound | inhibition [2] | solubility [4] | Activity (HT-22 [1]) | viability at 18 h, 10 µM [3] [%] | inhibition at 10 µM (HT-22 [5]) [%]
CC(C)(C)OC(=O)N[C@H]1CCN(CCCOc2ccc(-c3nc4ccc(Oc5ccc(Cl)cc5)cc4o3)cc2)C1 | 16.6% |  |  | 58.2 | 
Clc1ccc(Oc2ccc3nc(-c4ccc(OCC5CCNCC5)cc4)oc3c2)cc1 | inactive |  |  | 29 | 
CC(C)(C)OC(=O)N1CCN(CCCOc2ccc(-c3nc4ccc(Oc5ccc(C(F)(F)F)cc5)cc4o3)cc2)CC1 | 27.8% |  |  | 7.9 | 
CC(C)(C)OC(=O)N[C@@H]1CCN(CCCOc2ccc(-c3nc4ccc(Oc5ccc(C(C)(C)C)cc5)cc4o3)cc2)C1 | 26.8% |  | Non-toxic |  | 
Clc1ccc(Oc2ccc3nc(-c4ccc(OCCCN5CCC(c6ccccc6)CC5)cc4)oc3c2)cc1 | inactive | Insoluble | Non-toxic |  | 
Clc1ccc(Oc2ccc3nc(-c4ccc(OCC5CCN(Cc6ccccc6)CC5)cc4)oc3c2)cc1 | 5.1% | Insoluble |  | 82.4 | 
CCN(CC)CCCOc1ccc(-c2nc3ccc(Oc4ccc(C(F)(F)F)cc4)cc3o2)cc1 | 34.9% |  | Non-toxic |  | 
CC(=O)N1CCC(COc2ccc(-c3nc4ccc(Oc5ccc(Cl)cc5)cc4o3)cc2)CC1 | inactive |  |  | 32.7 | 
CC(C)(C)OC(=O)N1CCC(Oc2ccc(-c3nc4ccc(Oc5ccc(Cl)cc5)cc4o3)cc2)CC1 | inactive |  | Non-toxic |  | 
CC(C)(C)OC(=O)N1CCC(COc2ccc(-c3nc4ccc(Oc5ccc(Cl)cc5)cc4o3)cc2)CC1 | inactive |  | Non-toxic |  | 
CC(C)N1CCC(COc2ccc(-c3nc4ccc(Oc5ccc(Cl)cc5)cc4o3)cc2)CC1 | 26.2% |  | Non-toxic |  | 
CCN(CC)CCOc1ccc(-c2nc3ccc(Oc4ccc(Cl)cc4)cc3o2)cc1 | 33.5% |  |  | 85.2 | 
CCN(CC)CCCOc1ccc(-c2nc3ccc(Oc4cccc(C(F)(F)F)c4)cc3o2)cc1 | 24.1% |  | Non-toxic |  | 
CC(C)(C)OC(=O)N1CCN(CCOc2ccc(-c3nc4ccc(Oc5ccc(Cl)cc5)cc4o3)cc2)CC1 | 24.6% |  | Non-toxic |  | 50.6
CC(C)(C)OC(=O)N1CCN(CCCOc2ccc(-c3nc4ccc(Oc5cccc(C(F)(F)F)c5)cc4o3)cc2)CC1 | 22.8% |  | Non-toxic |  | 56.2
Clc1ccc(Oc2ccc3nc(-c4ccc(OC5CCNCC5)cc4)oc3c2)cc1 | 20.6% |  |  | 20.6 | 
CC(C)(C)OC(=O)N[C@H]1CCN(CCCOc2ccc(-c3nc4ccc(Oc5ccc(C(C)(C)C)cc5)cc4o3)cc2)C1 | 61.6% |  |  | 8.2 | 
CC(=O)N1CCC(Oc2ccc(-c3nc4ccc(Oc5ccc(Cl)cc5)cc4o3)cc2)CC1 | 20% |  | Non-toxic |  | 
CC(C)(C)OC(=O)N[C@@H]1CCN(CCCOc2ccc(-c3nc4ccc(Oc5ccc(Cl)cc5)cc4o3)cc2)C1 | 90.2% |  |  | 63.2 | 
CC(C)N1CCC(Oc2ccc(-c3nc4ccc(Oc5ccc(Cl)cc5)cc4o3)cc2)CC1 | 12.7% |  |  | 86.5 | 
CCN1CCC(COc2ccc(-c3nc4ccc(Oc5ccc(Cl)cc5)cc4o3)cc2)CC1 | 2.1% |  |  | 4.1 | 
CN1CCC(Oc2ccc(-c3nc4ccc(Oc5ccc(Cl)cc5)cc4o3)cc2)CC1 | 19.5% |  |  | 74.3 | 
CCN(CC)CCCOc1ccc(-c2nc3ccc(Oc4ccc(Cl)cc4)cc3o2)cc1 | 4.9% |  |  | 32.1 | 
CCN1CCC(Oc2ccc(-c3nc4ccc(Oc5ccc(Cl)cc5)cc4o3)cc2)CC1 | 15.3% |  |  | 38.2 | 
CCN(CC)CCCOc1ccc(-c2nc3ccc(Oc4ccc(C(C)(C)C)cc4)cc3o2)cc1 | inactive |  |  | 74.1 | 

Second part, led by results:

inhibition [2] | solubility [4] | Compound | Activity (HT-22 [1]) | viability at 18 h, 10 µM [3] [%] | inhibition at 10 µM (HT-22 [5]) [%]
56.7% |  | Fc1ccc(Oc2ccc3nc(-c4ccc(OCCCN5CCOCC5)cc4)oc3c2)cc1 | Non-toxic |  | 
inactive |  | CC(C)(C)c1ccc(Oc2ccc3nc(-c4ccc(OCCCN5CC[C@@H](N)C5)cc4)oc3c2)cc1 |  | 12.8 | 
2.2% |  | Clc1ccc(Oc2ccc3nc(-c4ccc(OCCCN5CCCCC5)cc4)oc3c2)cc1 |  | 32.4 | 
44.3% |  | FC(F)(F)c1ccc(Oc2ccc3nc(-c4ccc(OCCCN5CCCCC5)cc4)oc3c2)cc1 |  | 93.4 | 
6.6% |  | CCOC(=O)N1CCN(CCCOc2ccc(-c3nc4ccc(Oc5ccc(Cl)cc5)cc4o3)cc2)CC1 | Non-toxic |  | 
54.7% |  | CC(C)(C)c1ccc(Oc2ccc3nc(-c4ccc(OCCCN5CC[C@H](N)C5)cc4)oc3c2)cc1 |  | 60.3 | 
inactive |  | Clc1ccc(Oc2ccc3nc(-c4ccc(OCCCN5CCOCC5)cc4)oc3c2)cc1 | Non-toxic |  | 
21% |  | CC(C)(C)OC(=O)N1CCN(CCCOc2ccc(-c3nc4ccc(Oc5ccc(F)cc5)cc4o3)cc2)CC1 |  | 15.2 | 62.3
inactive |  | FC(F)(F)c1cccc(Oc2ccc3nc(-c4ccc(OCCCN5CCOCC5)cc4)oc3c2)c1 | Non-toxic |  | 
32.1% |  | FC(F)(F)c1ccc(Oc2ccc3nc(-c4ccc(OCCCN5CCOCC5)cc4)oc3c2)cc1 | Non-toxic |  | 
inactive |  | CC(C)(C)c1ccc(Oc2ccc3nc(-c4ccc(OCCCN5CCCC5)cc4)oc3c2)cc1 | Non-toxic |  | 
inactive |  | COC(=O)N1CCN(CCCOc2ccc(-c3nc4ccc(Oc5ccc(Cl)cc5)cc4o3)cc2)CC1 | Non-toxic |  | 
42.7% |  | Clc1ccc(Oc2ccc3nc(-c4ccc(OCCCN5CCNCC5)cc4)oc3c2)cc1 |  | 18.5 | 
42.7% |  | FC(F)(F)c1cccc(Oc2ccc3nc(-c4ccc(OCCCN5CCCCC5)cc4)oc3c2)c1 |  | 4.4 | 
inactive |  | CC(C)(C)c1ccc(Oc2ccc3nc(-c4ccc(OCCCN5CCOCC5)cc4)oc3c2)cc1 | Non-toxic |  | 
41.2% |  | CC(C)COC(=O)N1CCN(CCCOc2ccc(-c3nc4ccc(Oc5ccc(Cl)cc5)cc4o3)cc2)CC1 | Non-toxic |  | 
18.5% |  | Clc1ccc(Oc2ccc3nc(-c4ccc(OCCN5CCCCC5)cc4)oc3c2)cc1 |  | 21.4 | 
30.3% |  | Fc1ccc(Oc2ccc3nc(-c4ccc(OCCCN5CCCCC5)cc4)oc3c2)cc1 | Non-toxic |  | 
inactive |  | CC(C)(C)c1ccc(Oc2ccc3nc(-c4ccc(OCCCN5CCCCC5)cc4)oc3c2)cc1 |  | 49.4 | 
29.9% |  | N[C@H]1CCN(CCCOc2ccc(-c3nc4ccc(Oc5ccc(Cl)cc5)cc4o3)cc2)C1 | Non-toxic |  | 
inactive | Insoluble | Clc1ccc(Oc2ccc3nc(-c4ccc(OCCCN5CCN(c6ccccc6)CC5)cc4)oc3c2)cc1 | Non-toxic |  | 
25.9% |  | CC(C)OC(=O)N1CCN(CCCOc2ccc(-c3nc4ccc(Oc5ccc(Cl)cc5)cc4o3)cc2)CC1 | Non-toxic |  | 54.4
5.4% |  | CCN(CC)CCCOc1ccc(-c2nc3ccc(Oc4ccc(F)cc4)cc3o2)cc1 | Non-toxic |  | 
19.6% |  | N[C@@H]1CCN(CCCOc2ccc(-c3nc4ccc(Oc5ccc(Cl)cc5)cc4o3)cc2)C1 | Non-toxic |  | 
16.6% |  | CC(C)(C)C1CCN(CCCOc2ccc(-c3nc4ccc(Oc5ccc(Cl)cc5)cc4o3)cc2)CC1 |  | 32.2 | 
24.3% |  | CN1CCN(CCCOc2ccc(-c3nc4ccc(Oc5ccc(Cl)cc5)cc4o3)cc2)CC1 |  | 69.3 | 
inactive |  | Clc1ccc(Oc2ccc3nc(-c4ccc(OCCCN5CCCC5)cc4)oc3c2)cc1 | Non-toxic |  | 
25.7% |  | Clc1ccc(Oc2ccc3nc(-c4ccc(OCCN5CCOCC5)cc4)oc3c2)cc1 | Non-toxic |  | 
3.3% |  | OCCN1CCN(CCCOc2ccc(-c3nc4ccc(Oc5ccc(Cl)cc5)cc4o3)cc2)CC1 |  | 3.3 | 
25.1% | Insoluble | Clc1ccc(Oc2ccc3nc(-c4ccc(OCCCN5CCN(c6ncccn6)CC5)cc4)oc3c2)cc1 |  | 25.1 | 
